Data from ChEMBL document CHEMBL2331458, “Examination of the mode of action of the almiramide family of natural products against the kinetoplastid parasite Trypanosoma brucei” (J Nat Prod, 2013).
Activity calls are given as the source filed them. The rule behind the calls is not given here. Starred links: 1 amine or outer side, 2 acyl side, 3 side chain; linkers in the order of their positions; H or OH if unused. Non-standard residues stand in square brackets, D forms with d. Residues, ends and D or L forms follow the SMILES beside them. *: point of attachment. NH(CH2CH2O)2CH2CH2NHBiotin = O=C(CCCC[C@@H]1SC[C@@H]2NC(=O)N[C@@H]21)NCCOCCOCCN*; Octanoyl(2R-Me,7,8-dehydro) = C=CCCCC[C@@H](C)C(=O)*; Oct7ynoyl(2R-Me) = C#CCCCC[C@@H](C)C(=O)*; X2 = CN(C)c1ccc2c(CC(=O)*)cc(=O)oc2c1; NMeAEEA = CN(CCOCCOCC(=O)[*:2])[*:1]; Ethylenediamine = C(CN[*:2])N[*:1]; NMeF = CN[C@@H](Cc1ccccc1)C(=O)O; X4 = CC(=O)CCCC[C@@H](C)C(=O)*; Oct(7)enoyl = C=CCCCCCC(=O)*; Oct(7)ynoyl = C#CCCCCCC(=O)*; NMeV = CN[C@H](C(=O)O)C(C)C; Hept6ynoyl = C#CCCCCC(=O)*; X5 = COC(=O)CCCCCCCCN(C)*; NMeA = CN[C@@H](C)C(=O)O; X6 = COC(=O)COCCOCCN(C)*; X3 = C=CCCCCC(=O)*

Assays:
[1] = Drug uptake in 120 hrs post fertilized zebrafish embryo intestinal tract at 1 to 270 uM after 3 hrs by confocal microscopic analysis; type: ADME, Danio rerio; conditions: in vivo
In short: (§1)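 Zebrafish embryos at 48 and 120 h post fertilization were incubated with fluorescent probe or fluorophore control in methylene blue-free egg water at 270, 90, 30 and 0 µM, three embryos per treatment. Localization was imaged by confocal microscopy after 3 h.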

[2] = Drug uptake in neomycin-untreated zebrafish embryo neuromast at 250 uM after 3 hrs by confocal microscopic analysis; type: ADME, tissue-based, Danio rerio; conditions: in vivo
In short: (§2)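 Zebrafish embryos were pretreated 1 h with neomycin 500 µM or with medium only. Both groups were then exposed to fluorescent probe (250 µM), fluorophore control (250 µM) or no compound for 3 h, and localization was imaged by confocal microscopy.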

Danio rerio [3] = organism: Danio rerio; experiment: Drug uptake in 48 hrs post fertilized zebrafish embryo lateral line at 1 to 270 uM after 3 hrs by confocal microscopic analysis; type: ADME, organism-based; conditions: in vivo; in short: as §1
[4] = test system: Trypanosoma brucei brucei; experiment: Antiparasitic activity against Trypanosoma brucei brucei 427-221 assessed as growth inhibition up to 50 uM after 48 hrs by cellTiter-Glo assay; type: functional, organism-based
In short: (§3)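 T. b. brucei 427-221 was grown at 37 °C and 5% CO2 in HMI-9 with 10% FBS, 10% Serum Plus and penicillin/streptomycin, then seeded at 2×10^4/mL. Compounds were serially diluted in DMSO (1% final) and exposed for 48 h. Viability was read by CellTiter-Glo ATP luminescence. Percent inhibition was normalized to thimerosal (2 µM final) and DMSO controls, and IC50 was derived by curve fitting.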

[5] = Selectivity index, ratio of LD50 for african green monkey Vero cells to IC50 for Trypanosoma brucei brucei 427-221; type: toxicity, cell-based; conditions: read-out: Ratio LD50/IC50
[6] = test system: Trypanosoma brucei brucei; experiment: Antiparasitic activity against Trypanosoma brucei brucei 427-221 assessed as growth inhibition after 48 hrs by cellTiter-Glo assay; type: functional, organism-based; conditions: 427-221, 48 h; in short: as §3
[7] = Cytotoxicity against african green monkey Vero cells; type: cell-based; conditions: chlorocebus sabaeus, read-out: LD50 (the source's name)
Leishmania donovani = experiment: Antiparasitic activity against Leishmania donovani assessed as growth inhibition; type: functional, organism-based
[8] = Toxicity in 48 hrs post fertilized zebrafish embryo assessed as survival after 24 hrs by inverted microscopic analysis; type: organism-based, Danio rerio; conditions: in vivo, read-out: MTD
[9] = Drug uptake in neomycin-treated zebrafish embryo neuromast at 250 uM after 3 hrs by confocal microscopic analysis; type: ADME, tissue-based, Danio rerio; conditions: in vivo; in short: as §2
Danio rerio [10] = organism: Danio rerio; experiment: Drug uptake in 120 hrs post fertilized zebrafish embryo lateral line at 250 to 500 uM after 3 hrs by confocal microscopic analysis; type: ADME, organism-based; conditions: in vivo
Trypanosoma brucei = experiment: Antiparasitic activity against Trypanosoma brucei assessed as growth inhibition; type: functional, organism-based; in short: as §3

SMILES | selectivity ratio [5] | IC50 [6] | CC50 [7] | further results
CN(C)c1ccc2c(CC(=O)NCCNC(=O)CCc3ccccc3)cc(=O)oc2c1 |  |  |  | Drug uptake [1]: Active; Drug uptake [2]: Not Active; Drug uptake (Danio rerio [3]): Active
Cc1cc(C)n2c1C=C1C=CC(CCC(=O)NCCNC(=O)CCc3ccccc3)=[N+]1[B-]2(F)F |  |  |  | Activity [4]: inactive
C#CCCCCC(=O)N(C)[C@H](C(=O)N(C)[C@H](C(=O)N(C)[C@H](C(=O)N(C)[C@@H](C)C(=O)N(C)[C@@H](Cc1ccccc1)C(=O)N(C)C)C(C)C)C(C)C)C(C)C (Hept6ynoyl-[NMeV][NMeV][NMeV][NMeA][NMeF]-NMe2) | 120 | 1.3 µM | 156 µM | 
C#CCCCCC(=O)N(C)[C@H](C(=O)N(C)[C@H](C(=O)N(C)[C@H](C(=O)N(C)[C@@H](C)C(=O)N(C)[C@@H](Cc1ccccc1)C(=O)O)C(C)C)C(C)C)C(C)C (Hept6ynoyl-[NMeV][NMeV][NMeV][NMeA][NMeF]-OH) |  | > 13.7 µM | 281 µM | 
C#CCCCCC(=O)N(C)[C@H](C(=O)N(C)[C@H](C(=O)N(C)[C@H](C(=O)N(C)[C@@H](C)C(=O)N(C)[C@@H](Cc1ccccc1)C(=O)OC)C(C)C)C(C)C)C(C)C (Hept6ynoyl-[NMeV][NMeV][NMeV][NMeA][NMeF]-OMe) | 69 | 0.6 µM | 41.4 µM | 
C=CCCCCC(=O)N(C)[C@H](C(=O)N(C)[C@H](C(=O)N(C)[C@H](C(=O)N(C)[C@@H](C)C(=O)N(C)[C@@H](Cc1ccccc1)C(=O)N(C)C)C(C)C)C(C)C)C(C)C (X3-[NMeV][NMeV][NMeV][NMeA][NMeF]-NMe2) | 160 | 0.6 µM | 93.1 µM | IC50 (Leishmania donovani): 6.7 µM
C=CCCCCC(=O)N(C)[C@H](C(=O)N(C)[C@H](C(=O)N(C)[C@H](C(=O)N(C)[C@@H](C)C(=O)N(C)[C@@H](Cc1ccccc1)C(=O)O)C(C)C)C(C)C)C(C)C (X3-[NMeV][NMeV][NMeV][NMeA][NMeF]-OH) | > 27 | 2.6 µM | > 70 µM | 
C=CCCCCC(=O)N(C)[C@H](C(=O)N(C)[C@H](C(=O)N(C)[C@H](C(=O)N(C)[C@@H](C)C(=O)N(C)[C@@H](Cc1ccccc1)C(=O)OC)C(C)C)C(C)C)C(C)C (X3-[NMeV][NMeV][NMeV][NMeA][NMeF]-OMe) | 41 | 0.6 µM | 24.7 µM | 
C=CCCCCCC(=O)N(C)[C@H](C(=O)N(C)[C@H](C(=O)N(C)[C@H](C(=O)N(C)[C@@H](C)C(=O)N(C)[C@@H](Cc1ccccc1)C(=O)N(C)C)C(C)C)C(C)C)C(C)C ({Oct(7)enoyl}-[NMeV][NMeV][NMeV][NMeA][NMeF]-NMe2) | 40 | 0.6 µM | 23.8 µM | IC50 (Leishmania donovani): 2.7 µM
C=CCCCCCC(=O)N(C)[C@H](C(=O)N(C)[C@H](C(=O)N(C)[C@H](C(=O)N(C)[C@@H](C)C(=O)N(C)[C@@H](Cc1ccccc1)C(=O)O)C(C)C)C(C)C)C(C)C ({Oct(7)enoyl}-[NMeV][NMeV][NMeV][NMeA][NMeF]-OH) |  | > 13.7 µM | 192 µM | 
C=CCCCCCC(=O)N(C)[C@H](C(=O)N(C)[C@H](C(=O)N(C)[C@H](C(=O)N(C)[C@@H](C)C(=O)N(C)[C@@H](Cc1ccccc1)C(=O)OC)C(C)C)C(C)C)C(C)C ({Oct(7)enoyl}-[NMeV][NMeV][NMeV][NMeA][NMeF]-OMe) | 47 | 0.4 µM | 18.8 µM | MNTC at 24 h [8]: 168 µM
C=CCCCCCC(=O)N(C)[C@H](C(=O)N(C)[C@H](C(=O)N(C)[C@H](C(=O)N(C)[C@@H](C)C(=O)N(C)[C@@H](Cc1ccccc1)C(=O)N(C)CCCCCCCCC(=O)OC)C(C)C)C(C)C)C(C)C ({Oct(7)enoyl}-[NMeV][NMeV][NMeV][NMeA][NMeF]-X5) |  | 0.7 µM |  | 
C=CCCCCCC(=O)N(C)[C@H](C(=O)N(C)[C@H](C(=O)N(C)[C@H](C(=O)N(C)[C@@H](C)C(=O)N(C)[C@@H](Cc1ccccc1)C(=O)N(C)CCOCCOCC(=O)OC)C(C)C)C(C)C)C(C)C ({Oct(7)enoyl}-[NMeV][NMeV][NMeV][NMeA][NMeF]-X6) |  | 3.5 µM |  | 
C=CCCCCCC(=O)N(C)[C@H](C(=O)N(C)[C@H](C(=O)N(C)[C@H](C(=O)N(C)[C@@H](C)C(=O)N(C)[C@@H](Cc1ccccc1)C(=O)NCCOCCOCCNC(=O)CCCC[C@@H]1SC[C@@H]2NC(=O)N[C@@H]21)C(C)C)C(C)C)C(C)C ({Oct(7)enoyl}-[NMeV][NMeV][NMeV][NMeA][NMeF]-{NH(CH2CH2O)2CH2CH2NHBiotin}) |  |  |  | IC50 (Leishmania donovani): 9.9 µM
C=CCCCCCC(=O)N(C)[C@H](C(=O)N(C)[C@H](C(=O)N(C)[C@H](C(=O)N(C)[C@@H](C)C(=O)N(C)[C@@H](Cc1ccccc1)C(=O)N(C)CCOCCOCC(=O)NCCNC(=O)Cc1cc(=O)oc2cc(N(C)C)ccc12)C(C)C)C(C)C)C(C)C ({Oct(7)enoyl}-[NMeV][NMeV][NMeV][NMeA][NMeF][NMeAEEA]-{Ethylenediamine-X2}) |  |  |  | Drug uptake [1]: Active; Drug uptake [9]: Not Active; Drug uptake (Danio rerio [10]): Active; Drug uptake [2]: Active; Drug uptake (Danio rerio [3]): Active
C#CCCCCCC(=O)N(C)[C@H](C(=O)N(C)[C@H](C(=O)N(C)[C@H](C(=O)N(C)[C@@H](C)C(=O)N(C)[C@@H](Cc1ccccc1)C(=O)N(C)C)C(C)C)C(C)C)C(C)C ({Oct(7)ynoyl}-[NMeV][NMeV][NMeV][NMeA][NMeF]-NMe2) | 270 | 0.6 µM | 159 µM | 
C#CCCCCCC(=O)N(C)[C@H](C(=O)N(C)[C@H](C(=O)N(C)[C@H](C(=O)N(C)[C@@H](C)C(=O)N(C)[C@@H](Cc1ccccc1)C(=O)O)C(C)C)C(C)C)C(C)C ({Oct(7)ynoyl}-[NMeV][NMeV][NMeV][NMeA][NMeF]-OH) | > 6.7 | 10.3 µM | > 68.9 µM | 
C#CCCCCCC(=O)N(C)[C@H](C(=O)N(C)[C@H](C(=O)N(C)[C@H](C(=O)N(C)[C@@H](C)C(=O)N(C)[C@@H](Cc1ccccc1)C(=O)OC)C(C)C)C(C)C)C(C)C ({Oct(7)ynoyl}-[NMeV][NMeV][NMeV][NMeA][NMeF]-OMe) | 45 | 0.6 µM | 27 µM | 
CC(=O)CCCC[C@@H](C)C(=O)N(C)[C@H](C(=O)N(C)[C@H](C(=O)N[C@H](C(=O)N(C)[C@@H](C)C(=O)N(C)[C@@H](Cc1ccccc1)C(N)=O)C(C)C)C(C)C)C(C)C [ALMIRAMIDE A] (X4-[NMeV][NMeV]V[NMeA][NMeF]-NH2) |  |  | 113 µM | 
C#CCCCC[C@@H](C)C(=O)N(C)[C@H](C(=O)N(C)[C@H](C(=O)N[C@H](C(=O)N(C)[C@@H](C)C(=O)N(C)[C@@H](Cc1ccccc1)C(N)=O)C(C)C)C(C)C)C(C)C [ALMIRAMIDE B] ({Oct7ynoyl(2R-Me)}-[NMeV][NMeV]V[NMeA][NMeF]-NH2) | 8.7 | 6 µM | 52.3 µM | 
C=CCCCC[C@@H](C)C(=O)N(C)[C@H](C(=O)N(C)[C@H](C(=O)N[C@H](C(=O)N(C)[C@@H](C)C(=O)N(C)[C@@H](Cc1ccccc1)C(N)=O)C(C)C)C(C)C)C(C)C [ALMIRAMIDE C] ({Octanoyl(2R-Me,7,8-dehydro)}-[NMeV][NMeV]V[NMeA][NMeF]-NH2) | 11 | 3 µM | 33.1 µM | 
NCCCC(N)(C(=O)O)C(F)F (stereo not given) [EFLORNITHINE] |  |  |  | IC50 (Trypanosoma brucei): 59 µM
Nc1nc(N)nc(Nc2ccc([As]3SCC(CO)S3)cc2)n1 (stereo not given) [MELARSOPROL] |  |  |  | IC50 (Trypanosoma brucei): 0.01 µM
N=C(N)c1ccc(OCCCCCOc2ccc(C(=N)N)cc2)cc1 [PENTAMIDINE] |  |  |  | IC50 (Trypanosoma brucei): 0.03 µM
Cc1ccc(C(=O)Nc2ccc(S(=O)(=O)O)c3cc(S(=O)(=O)O)cc(S(=O)(=O)O)c23)cc1NC(=O)c1cccc(NC(=O)Nc2cccc(C(=O)Nc3cc(C(=O)Nc4ccc(S(=O)(=O)O)c5cc(S(=O)(=O)O)cc(S(=O)(=O)O)c45)ccc3C)c2)c1 [SURAMIN] |  |  |  | IC50 (Trypanosoma brucei): 1.4 µM
